Data published in ChEMBL document CHEMBL1137781, “Synthesis and preclinical evaluation of novel PET probes for P-glycoprotein function and expression” (J Med Chem, 2009).

How the values were obtained:
Details in all cases: in vivo
[1] = test system: Cerebellum; experiment: Biodistribution in 50 mg/kg cyclosporin A pretreated Wistar rat cerebellum at 27+/-2 MBq, iv after 80 mins; type: ADME, organism-based; parameters: dose 50 mg/kg, route intravenous
Method in brief: (§1)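 Male Wistar rats pretreated via tail vein with saline or cyclosporin A (50 mg/kg, commercial solution), then given the [11C] tracer via penile vein. After microPET scanning the anesthetized rats were killed. Tissues were excised and weighed, and blood was centrifuged into plasma and cells. γ counting with decay correction. Results as SUV (tissue MBq/g × body weight/injected dose).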

[2] = Biodistribution in 50 mg/kg cyclosporin A pretreated Wistar rat parietal/temporal/occipital cortex at 27+/-2 MBq, iv after 80 mins; type: ADME, organism-based; parameters: dose 50 mg/kg, route intravenous
[3] = test system: Pons; experiment: Biodistribution in Wistar rat pons at 40+/-4 MBq, iv after 80 mins; type: ADME, organism-based
[4] = test system: Heart; experiment: Biodistribution in Wistar rat heart at 40+/-4 MBq, iv after 80 mins; type: ADME, organism-based
Method in brief: (§2)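 Male Wistar rats (12 h light/dark, chow ad libitum) were fitted with a femoral arterial cannula under isoflurane. They were pretreated via tail vein with saline, cyclosporin A (50 mg/kg), or nonradioactive tracer compound (15 mg/kg; 10 mg/mL in saline with 35% ethanol). The 11C tracer was then given via penile vein, followed by 76 min microPET. Animals were then terminated; excised tissues were weighed and gamma-counted with decay correction. Values are SUVs (tissue MBq/g × body weight g / injected MBq).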

[5] = Biodistribution in Wistar rat red blood cells at 40+/-4 MBq, iv after 80 mins; type: ADME, organism-based, Erythrocyte
[6] = Biodistribution in Wistar rat parietal/temporal/occipital cortex at 40+/-4 MBq, iv after 80 mins; type: ADME, organism-based; method in brief: as §2
[7] = Biodistribution in Wistar rat fat at 40+/-4 MBq, iv after 80 mins; type: ADME, organism-based, Adipose tissue; method in brief: as §2
[8] = test system: Colon; experiment: Biodistribution in 50 mg/kg cyclosporin A pretreated Wistar rat colon at 27+/-2 MBq, iv after 80 mins; type: ADME, organism-based; parameters: dose 50 mg/kg, route intravenous; method in brief: as §1
[9] = Biodistribution in 50 mg/kg cyclosporin A pretreated Wistar rat medulla at 27+/-2 MBq, iv after 80 mins; type: ADME, organism-based, Medulla of organ; parameters: dose 50 mg/kg, route intravenous
[10] = test system: Bone; experiment: Biodistribution in Wistar rat bone at 40+/-4 MBq, iv after 80 mins; type: ADME, organism-based, Bone element
[11] = test system: Duodenum; experiment: Biodistribution in 50 mg/kg cyclosporin A pretreated Wistar rat duodenum at 27+/-2 MBq, iv after 80 mins; type: ADME, organism-based; parameters: dose 50 mg/kg, route intravenous; method in brief: as §1
[12] = test system: Ileum; experiment: Biodistribution in Wistar rat ileum at 40+/-4 MBq, iv after 80 mins; type: ADME, organism-based; method in brief: as §2
[13] = test system: Lung; experiment: Biodistribution in 50 mg/kg cyclosporin A pretreated Wistar rat lung at 27+/-2 MBq, iv after 80 mins; type: ADME, organism-based; parameters: dose 50 mg/kg, route intravenous
[14] = Biodistribution in Wistar rat trachea at 40+/-4 MBq, iv after 80 mins; type: ADME, organism-based
[15] = Biodistribution in 50 mg/kg cyclosporin A pretreated Wistar rat amygdala at 27+/-2 MBq, iv after 80 mins; type: ADME, organism-based; parameters: dose 50 mg/kg, route intravenous; method in brief: as §1
[16] = test system: Duodenum; experiment: Biodistribution in Wistar rat duodenum at 40+/-4 MBq, iv after 80 mins; type: ADME, organism-based; method in brief: as §2
[17] = test system: Plasma; experiment: Biodistribution in Wistar rat plasma at 40+/-4 MBq, iv after 80 mins; type: ADME, organism-based
[18] = test system: Ileum; experiment: Biodistribution in 50 mg/kg cyclosporin A pretreated Wistar rat ileum at 27+/-2 MBq, iv after 80 mins; type: ADME, organism-based; parameters: dose 50 mg/kg, route intravenous
[19] = test system: Liver; experiment: Biodistribution in 50 mg/kg cyclosporin A pretreated Wistar rat liver at 27+/-2 MBq, iv after 80 mins; type: ADME, organism-based; parameters: dose 50 mg/kg, route intravenous
[20] = test system: Bone; experiment: Biodistribution in 50 mg/kg cyclosporin A pretreated Wistar rat bone at 27+/-2 MBq, iv after 80 mins; type: ADME, organism-based, Bone element; parameters: dose 50 mg/kg, route intravenous; method in brief: as §1
[21] = test system: Muscle tissue; experiment: Biodistribution in 50 mg/kg cyclosporin A pretreated Wistar rat muscle at 27+/-2 MBq, iv after 80 mins; type: ADME, organism-based; parameters: dose 50 mg/kg, route intravenous
[22] = test system: Kidney; experiment: Biodistribution in 50 mg/kg cyclosporin A pretreated Wistar rat kidney at 27+/-2 MBq, iv after 80 mins; type: ADME, organism-based; parameters: dose 50 mg/kg, route intravenous
[23] = test system: Heart; experiment: Biodistribution in 50 mg/kg cyclosporin A pretreated Wistar rat heart at 27+/-2 MBq, iv after 80 mins; type: ADME, organism-based; parameters: dose 50 mg/kg, route intravenous
[24] = Biodistribution in Wistar rat bulbus olfactorius at 40+/-4 MBq, iv after 80 mins; type: ADME, organism-based, Olfactory bulb
[25] = test system: Lung; experiment: Biodistribution in Wistar rat lung at 40+/-4 MBq, iv after 80 mins; type: ADME, organism-based; method in brief: as §2
[26] = Biodistribution in 50 mg/kg cyclosporin A pretreated Wistar rat trachea at 27+/-2 MBq, iv after 80 mins; type: ADME, organism-based; parameters: dose 50 mg/kg, route intravenous
[27] = Biodistribution in Wistar rat medulla at 40+/-4 MBq, iv after 80 mins; type: ADME, organism-based, Medulla of organ; method in brief: as §2
[28] = test system: Spleen; experiment: Biodistribution in 50 mg/kg cyclosporin A pretreated Wistar rat spleen at 27+/-2 MBq, iv after 80 mins; type: ADME, organism-based; parameters: dose 50 mg/kg, route intravenous

## COc1cc2c(cc1OC)CN(CCCC1CCCc3c(O[11CH3])cccc31)CC2 (stereo not drawn)
[1]
  SUV: 0.99
[2]
  SUV: 1.04
[3]
  SUV: 0.48
[4]
  SUV: 0.37
[5]
  SUV: 0.18
[6]
  SUV: 0.36
[7]
  SUV: 0.36
[8]
  SUV: 1.81
[9]
  SUV: 1.14
[10]
  SUV: 0.28
[11]
  SUV: 2.58
[12]
  SUV: 1.27
[13]
  SUV: 0.98
[14]
  SUV: 0.78
[15]
  SUV: 1.07
[16]
  SUV: 2.74
[17]
  SUV: 0.29
[18]
  SUV: 1.1
[19]
  SUV: 2.67
[20]
  SUV: 0.26
[21]
  SUV: 0.26
[22]
  SUV: 1.47
[23]
  SUV: 0.34
[24]
  SUV: 0.33
[25]
  SUV: 1.19
[26]
  SUV: 0.74
[27]
  SUV: 0.41
[28]
  SUV: 1.73
